Data published in ChEMBL document CHEMBL2029317, “(Z)-2-(2-bromophenyl)-3-{[4-(1-methyl-piperazine)amino]phenyl}acrylonitrile (DG172): an orally bioavailable PPARβ/δ-selective ligand with inverse agonistic properties” (J Med Chem, 2012).
The source made the active and inactive calls. The calls are words filed in the database; no cut-off is given here.

Tests used:
[1] = molecular target: T1, Peroxisome proliferator-activated receptor delta (Mus musculus) (UniProt P35396); experiment: Antagonist activity at PPARbeta/delta in mouse NIH3T3 cells coexpressing LexA assessed as decrease in L165,041-induced transcriptional activation at 1 uM after 48 hrs by luciferase reporter gene assay relative to control; type: functional, cell-based
T1 sequence (whole entry): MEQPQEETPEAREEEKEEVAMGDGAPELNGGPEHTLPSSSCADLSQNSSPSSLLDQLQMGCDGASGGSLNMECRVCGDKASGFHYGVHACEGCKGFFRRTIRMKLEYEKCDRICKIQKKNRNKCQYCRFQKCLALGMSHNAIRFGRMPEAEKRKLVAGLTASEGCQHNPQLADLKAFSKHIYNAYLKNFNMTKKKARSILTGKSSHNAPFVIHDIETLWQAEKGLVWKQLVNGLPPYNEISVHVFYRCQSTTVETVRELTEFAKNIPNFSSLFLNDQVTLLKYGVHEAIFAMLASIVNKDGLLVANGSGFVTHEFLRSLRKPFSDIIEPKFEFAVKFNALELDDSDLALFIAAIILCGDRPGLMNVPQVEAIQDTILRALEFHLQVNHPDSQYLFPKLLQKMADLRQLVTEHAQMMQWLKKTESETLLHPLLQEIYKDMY
Procedure, shortened: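 NIH3T3 cells were transfected with LexA-PPARα, -PPARβ/δ or -PPARγ fusion plasmids plus the 7L-TATAi luciferase reporter. From 4 h post-transfection, cells received inhibitory ligand (1 μM) for 48 h. Agonists followed: GW7647 300 nM (PPARα), L165,041 1 μM (PPARβ/δ) or GW1929 300 nM (PPARγ), or agonist solvent. Induction is luciferase activity with agonist relative to solvent; triplicates with t test.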

[2] = molecular target: T2, Peroxisome proliferator-activated receptor gamma (Homo sapiens) (UniProt P37231); experiment: Displacement of fluormone Pan-PPAR Green from PPARgamma at 100 to 1000 nM after 60 mins by TR-FRET assay
T2 sequence (whole entry): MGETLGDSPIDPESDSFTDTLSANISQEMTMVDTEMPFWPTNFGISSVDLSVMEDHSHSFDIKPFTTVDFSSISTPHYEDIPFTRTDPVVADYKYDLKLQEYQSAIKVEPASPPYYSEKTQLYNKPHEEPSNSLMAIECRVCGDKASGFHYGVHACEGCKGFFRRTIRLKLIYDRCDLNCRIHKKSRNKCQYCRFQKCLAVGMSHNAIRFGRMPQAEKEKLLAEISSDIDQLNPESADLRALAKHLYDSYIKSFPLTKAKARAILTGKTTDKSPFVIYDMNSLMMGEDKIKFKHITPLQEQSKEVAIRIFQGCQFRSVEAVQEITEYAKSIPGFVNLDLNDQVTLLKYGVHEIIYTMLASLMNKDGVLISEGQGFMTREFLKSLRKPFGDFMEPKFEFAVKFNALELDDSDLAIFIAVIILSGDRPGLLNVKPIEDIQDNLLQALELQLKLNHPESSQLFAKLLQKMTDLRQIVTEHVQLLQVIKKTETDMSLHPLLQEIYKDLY

[3] = molecular target: T3, Peroxisome proliferator-activated receptor delta (Mus musculus, UniProt P35396); experiment: Inverse agonist activity at PPARbeta/delta in mouse C2C12 cells assessed as inhibition of Angptl4 expression after 24 hrs by RT-qPCR analysis; type: functional, cell-based
T3 sequence (P35396 whole entry): T1 sequence (whole entry)

[4] = system: Macrophage; experiment: Inhibition of Angptl expression in mouse Ppard-knock out macrophages at 1 uM after 6 hrs by RT-qPCR analysis; type: functional, cell-based
Procedure, shortened: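 Macrophages from Ppard null and wild-type mice were treated with compound (1 μM), agonist L165,041 (500 nM) or DMSO solvent for 6 h. Angptl4 mRNA was measured by RT-qPCR with L27 as the normalizer.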

[5] = Half life in CD1 mouse plasma at 1 mg/kg, iv; type: ADME, organism-based; parameters: dose 1 mg/kg, route intravenous
Procedure, shortened: (§1)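 Male CD-1 mice dosed iv by tail vein (1 mg/kg) or po by gastric gavage (5 mg/kg). Vehicle was DMSO/Solutol HS 15/PBS pH 7.4 (5/5/90, v/v/v). Blood was taken at eight time points from 10 min to 12 h, by parallel sampling of three mice per point. Plasma was acetonitrile-precipitated and analysed by HPLC-MS/MS, and basic PK parameters were derived.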

[6] = Clearance in CD1 mouse at 1 mg/kg, iv; type: ADME, organism-based; parameters: dose 1 mg/kg, route intravenous; conditions: in vivo; procedure, shortened: as §1
[7] = system: Mus musculus; experiment: AUC (infinity) in CD1 mouse at 5 mg/kg, po; type: ADME, organism-based, Plasma; parameters: time infinity, dose 5 mg/kg, route oral; conditions: in vivo; procedure, shortened: as §1
[8] = Cmax in CD1 mouse at 5 mg/kg, po; type: ADME, organism-based; parameters: dose 5 mg/kg, route oral; conditions: in vivo; procedure, shortened: as §1
[9] = Half life in CD1 mouse at 5 mg/kg, po; type: ADME, organism-based; parameters: dose 5 mg/kg, route oral; conditions: in vivo; procedure, shortened: as §1
[10] = Oral bioavailability in CD1 mouse at 5 mg/kg; type: ADME, organism-based; conditions: in vivo; procedure, shortened: as §1
[11] = molecular target: T1, Peroxisome proliferator-activated receptor delta (Mus musculus); conditions: 1 uM
[12] = molecular target: T1, Peroxisome proliferator-activated receptor delta (Mus musculus); experiment: Displacement of fluormone Pan-PPAR Green from mouse recombinant GST-tagged PPARbeta/delta LBD after 60 mins by TR-FRET assay
[13] = Drug uptake in CD1 mouse blood at 5 mg/kg, po up to 30 mins

| Activity [1] | Activity [2] | IC50 [3] [nM] | half-life [5] [h] | clearance [6] [mL/min/kg] | AUC [7] [ng·h/mL] | Cmax [8] [ng/mL] | half-life [9] [h] | bioavailability [10] [%] | inhibition [11] | Activity [12] | concentration at 0.5 h [13] [ng/mL] | SMILES | inhibition [4] |
| --- | --- | --- | --- | --- | --- | --- | --- | --- | --- | --- | --- | --- | --- |
| Active | inactive | 9.5 | 1.27 | 121 | 137 | 94 | 10.6 | 72 | Active |  |  | CN1CCN(c2ccc(/C=C(\C#N)c3ccccc3Br)cc2)CC1 | inactive |
| Active | inactive | 52 | 1.27 | 176 |  |  |  |  |  | Active | ≤ 6 | CN(C)c1ccc(/C=C(\C#N)c2ccccc2Cl)cc1 |  |
